TRPC4 PAM: positive allosteric modulators of TRPC4, primary screen, cell-based, mouse TRPC4beta, HEK293 mu-opioid, Fluo-4 calcium; Short transient receptor potential channel 4 (Mus musculus), Q9QUQ5; DAMGO EC20, Fluo-4 Ca2+ flux; hits give high values; B-score at 10 µM; actives 0.42% (n = 310,000);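 active = B-score of calcium response area above 5 SD of library B-scores, with initial fluorescence ratio within 5 SD of library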
Target sequence (Q9QUQ5 whole entry, looked up): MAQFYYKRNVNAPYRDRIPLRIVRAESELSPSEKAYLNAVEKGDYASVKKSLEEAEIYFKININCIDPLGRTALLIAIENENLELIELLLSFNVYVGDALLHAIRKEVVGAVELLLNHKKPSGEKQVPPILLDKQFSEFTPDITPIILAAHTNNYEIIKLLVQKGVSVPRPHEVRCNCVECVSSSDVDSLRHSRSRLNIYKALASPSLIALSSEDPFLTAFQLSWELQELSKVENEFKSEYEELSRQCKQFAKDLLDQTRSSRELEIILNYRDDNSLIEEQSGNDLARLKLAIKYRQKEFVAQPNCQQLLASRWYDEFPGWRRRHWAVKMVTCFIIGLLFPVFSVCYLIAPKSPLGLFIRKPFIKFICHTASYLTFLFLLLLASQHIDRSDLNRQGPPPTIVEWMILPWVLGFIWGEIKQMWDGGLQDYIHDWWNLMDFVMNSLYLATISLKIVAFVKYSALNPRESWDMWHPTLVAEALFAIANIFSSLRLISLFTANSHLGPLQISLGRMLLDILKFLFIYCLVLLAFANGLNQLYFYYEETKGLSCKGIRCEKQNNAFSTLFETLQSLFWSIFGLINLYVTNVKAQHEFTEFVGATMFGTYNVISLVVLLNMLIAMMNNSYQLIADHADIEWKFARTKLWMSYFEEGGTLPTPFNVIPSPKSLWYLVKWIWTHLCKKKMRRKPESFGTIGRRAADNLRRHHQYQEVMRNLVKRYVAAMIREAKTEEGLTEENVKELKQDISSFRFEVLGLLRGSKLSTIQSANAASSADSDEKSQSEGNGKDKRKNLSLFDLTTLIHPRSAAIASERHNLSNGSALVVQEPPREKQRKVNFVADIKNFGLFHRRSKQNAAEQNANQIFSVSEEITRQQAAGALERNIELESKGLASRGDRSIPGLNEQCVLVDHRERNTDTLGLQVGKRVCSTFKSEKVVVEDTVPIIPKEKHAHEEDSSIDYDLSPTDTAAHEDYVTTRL
TRPC4 inh: inhibitors of mouse TRPC4 channel, primary screen, Fluo4 calcium, HEK293 TRPC4beta/mu-opioid cells; Short transient receptor potential channel 4 (Mus musculus), Q9QUQ5; actives 0.39% (n = 300,000); AID 2247, 2010; DAMGO-evoked Fluo4 calcium flux; hits give low values; B-score at 10 µM;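 active = B-score over 3 SD under the library average, no early fluorescence shift, positive overall ratio signal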
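Material: HEK293 cells with stable TRPC4beta plus mu-opioid receptor expression / Probe or stimulus: DAMGO in two steps, submaximal then maximal / Compound: single concentration per test compound / Technique: kinetic Fluo4 fluorescence imaging of calcium influx / Read-out: per-well B score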
TRPC6 act: mouse TRPC6 channel activators, primary screen, cell-based, HEK293, membrane potential dye; HEK293-TRPC6 membrane potential dye fluorescence; hits give high values; B-score at 10 µM; actives 0.13% (n = 310,000); AID 2550, 2010;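 active = B-score of the integrated fluorescence ratio above library mean plus 3 SD, and starting fluorescence ratio within library mean plus 5 SD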;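 also: higher score means more depolarization so channel activation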
TRPC6 inh: mouse TRPC6 channel inhibitors, primary screen, cell-based, HEK293, membrane potential dye | actives 1.1% (n = 310,000) | B-score at 10 µM | AID 2553, 2010 | Short transient receptor potential channel 6 (Mus musculus), Q61143 | ACh-evoked depolarization; hits give low values;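 active = B-score under library mean minus 3 SD, initial fluorescence not abnormally high, positive integrated signal ratio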;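 also: B-score derived from integrated fluorescence ratio over the kinetic read; more negative B-score means stronger inhibition of depolarization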
TRPC4 act: activators of mouse TRPC4 channel, primary screen, Fluo4 calcium, HEK293 TRPC4beta/mu-opioid cells; Short transient receptor potential channel 4 (Mus musculus), Q9QUQ5; Fluo4 calcium fluorescence; hits give high values; actives 0.49% (n = 310,000); B-score at 10 µM; AID 2237, 2010;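 active = B-score above 5 SD of library B-scores, and initial fluorescence ratio not above library mean plus 5 SD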;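 also: positive B-score marks a calcium rise read as TRPC4 activation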
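Assay system: HEK293 stable line with TRPC4beta plus mu-opioid receptor; schedule: 45 min room-temperature Fluo4 loading, 110 s read; technique: kinetic Fluo4 calcium fluorescence; evaluation: integrated baseline-normalised fluorescence ratio, converted to per-well B score; controls: buffer (low) and maximal DAMGO (high)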
Kir21 block: inhibitors of mouse Kir2.1 inward-rectifier potassium channel. Inward rectifier potassium channel 2 (Mus musculus), P35561. HEK293-Kir2.1, FluxOR thallium flux fluorescence; hits give low values. B-score at 10 µM. actives 0.85% (n = 310,000);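 active = fluorescence ratio B-score at or below minus 3 SD of library scores, with starting-brightness B-score within 2 SD, cut at about -4.2 in these data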;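 also: channel flux triggered by added potassium and thallium sulfate stimulus; B-score of peak minus minimum fluorescence over baseline after thallium stimulus; more negative B-score means stronger Kir2.1 block with less thallium influx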
TRPC4 spec 2: second selectivity test of TRPC6 inhibitors: effect on mouse TRPC4. shares compounds with TRPC6 inh. HEK293 TRPC4/MOR, membrane potential dye fluorescence; channel activated by saturating DAMGO dose. inhibition, % at 10 µM. actives 42% (n = 920);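 active = compounds whose fluorescence signal differed from control wells by over 3 SD, either direction, in both duplicate plates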
TRPC4 spec: mouse TRPC4 modulation by TRPC6 hits, confirmation, selectivity assay for TRPC6 inhibitor project, cell-based, HEK293 TRPC4/mu-opioid, membrane potential dye; shares compounds with TRPC6 inh; membrane potential fluorescence; activity change, negative = inhibition, % at 10 µM; actives 61% (n = 920);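 active = rise or fall in signal beyond 3 SD of buffer-only wells in both replicate plates, either sign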;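 also: integrated kinetic ratio of fluorescence range over baseline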
HEK293 MPD ctr 2-1: nonspecific membrane potential effects, parental HEK293, confirmation, counter-screen for TRPC6 inhibitor project, cell-based, second counter screen; actives 31% (n = 920); parental HEK293 membrane potential dye fluorescence; maximal acetylcholine challenge after compound addition; signal change vs control, % at 10 µM; shares compounds with TRPC6 inh;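 active = membrane potential signal moving either way by over 3 SD of the maximum-effect control, in both duplicate plates, meaning non-specific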
HEK293 MPD ctr-1: membrane potential modulation in parental HEK293, confirmation, counter-screen for TRPC6 inhibitor project, cell-based. AID 2780, 2010. membrane potential signal change, % at 10 µM. parental HEK293 membrane potential dye fluorescence. actives 60% (n = 920). shares compounds with TRPC6 inh;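 active = membrane potential signal shifting up or down by more than 3 SD of buffer-only wells, on both duplicate plates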
HEK293 MPD ctr-2: parental HEK293 membrane potential modulation, confirmation, counter-screen for TRPC6 modulator project, cell-based; shares compounds with TRPC6 inh; membrane potential dye fluorescence; membrane potential signal change, % at 10 µM; actives 51% (n = 2,400);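 active = membrane potential signal moves up or down beyond 5 SD from buffer-only wells, on both duplicate plates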
HEK293 MPD ctr 2-2: parental HEK293 nonspecific activity of TRPC6 modulators, second screen. shares compounds with TRPC6 inh. membrane potential dye fluorescence; after compound, maximal acetylcholine stimulation. inhibition, % at 10 µM. actives 14% (n = 2,400). AID 488926;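 active = membrane potential signal drops by more than 5 SD from the mean control signal, in both duplicate plates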
TRPC4 ctr mod: TRPC4 modulation by TRPC6 hit compounds, confirmation, selectivity assay for TRPC6 modulator project, cell-based, HEK293 TRPC4/mu-opioid, membrane potential dye, mouse; actives 69% (n = 2,400); percent change from control (negative = decrease, positive = increase), % at 10 µM; AID 488927, 2010; membrane potential fluorescence; shares compounds with TRPC6 inh;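 active = membrane potential signal moved up or down beyond 5 SD of buffer control wells, in both duplicate plates, actives on both sides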
TRPC4/MOR inh 2: second check of whether TRPC6 modulators also affect mouse TRPC4; inhibition, % at 10 µM; actives 55% (n = 2,400); HEK293 TRPC4/mu-opioid, membrane potential dye fluorescence; stimulated with maximal-effect DAMGO; shares compounds with TRPC6 inh;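 active = drop in membrane potential signal beyond 5 SD of the control wells in both duplicate plates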;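 also: TRPC4 counter screen for TRPC6 hits run under conditions tuned for TRPC6 not TRPC4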
TRPC6 inh conf: mouse TRPC6 channel inhibitors, confirmation, HEK293 cells, membrane potential dye, duplicate. shares compounds with TRPC6 inh. ACh-evoked depolarization. AID 488960, 2010. actives 43% (n = 3,300). inhibition, % at 10 µM;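 active = fluorescence ratio falls more than 5 SD below the full-stimulation control mean, in both duplicate runs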;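 also: integrated fluorescence ratio of peak minus minimum over baseline after agonist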
TRPC6 act conf: mouse TRPC6 channel activators, confirmation, HEK293 cells, membrane potential dye, duplicate. shares compounds with TRPC6 inh. HEK293-TRPC6 membrane potential dye fluorescence, FDSS. activation, % at 10 µM. actives 11% (n = 2,800);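 active = ratio signal rise beyond 5 SD above unstimulated control wells' mean, seen in both duplicate runs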
Hits are given with their value; ! = not active in a repeat. A selection: hits, their analogues and other compounds. The true share with any hit is near 3%.

What do the screens show for `CC(C)N(C(=O)CN1C(=O)NC(c2ccccc2)(c2ccccc2)C1=O)C(C)C`?
TRPC4 PAM: inactive; TRPC4 inh: inactive; TRPC6 act: inactive; TRPC6 inh: inactive; TRPC4 act: inactive; Kir21 block: inactive

How did COc1cccc(NC(=O)CN2CCN(C(=O)c3ccco3)CC2)c1 do in these assays?
TRPC4 PAM: inactive; TRPC4 inh: inactive; TRPC6 act: inactive; TRPC6 inh: inactive; TRPC4 act: inactive; Kir21 block: inactive

How did CCOC(=O)N1CCC(N2Cc3cccc(C(=O)Nc4ccc(CC)cc4)c3C2=O)CC1 do in these assays?
TRPC4 PAM: inactive; TRPC4 inh: inactive; TRPC6 act: inactive; TRPC6 inh: -7.4; TRPC4 act: inactive; Kir21 block: inactive; TRPC4 spec 2: inactive; TRPC4 spec: inactive; HEK293 MPD ctr 2-1: inactive; HEK293 MPD ctr-1: inactive; TRPC6 inh conf: inactive; TRPC6 act conf: inactive

What do the screens show for `CCOc1ccccc1N1CCN(Cc2c(C)n(C)n(-c3ccccc3)c2=O)CC1`?
TRPC4 PAM: inactive; TRPC4 inh: inactive; TRPC6 act: inactive; TRPC6 inh: inactive; TRPC4 act: inactive; Kir21 block: inactive

Results for Cc1ccc(-c2n[nH]c(=S)n2Cc2ccccc2)cc1 ?
TRPC4 PAM: inactive; TRPC4 inh: inactive; TRPC6 act: inactive; TRPC6 inh: -5.04; TRPC4 act: inactive; Kir21 block: inactive; HEK293 MPD ctr-2: inactive; HEK293 MPD ctr 2-2: inactive; TRPC4 ctr mod: inactive; TRPC4/MOR inh 2: inactive; TRPC6 inh conf: inactive; TRPC6 act conf: inactive

How did O=C(COc1ccccc1Cl)NCCCNC(=O)c1ccco1 do in these assays?
TRPC4 PAM: inactive; TRPC4 inh: inactive; TRPC6 act: inactive; TRPC6 inh: inactive; TRPC4 act: inactive; Kir21 block: inactive

What do the screens show for `CC(=O)c1ccc(NC(=O)Cn2cnc(S(=O)(=O)N3CCc4ccccc43)c2)cc1`?
TRPC4 PAM: inactive; TRPC4 inh: inactive; TRPC6 act: inactive; TRPC6 inh: inactive; TRPC4 act: inactive; Kir21 block: inactive

Results for O=C(CN(c1ccccc1)S(=O)(=O)c1ccccc1[N+](=O)[O-])N1CCCC1 ?
TRPC4 PAM: inactive; TRPC4 inh: inactive; TRPC6 act: inactive; TRPC6 inh: inactive; TRPC4 act: inactive; Kir21 block: inactive

Results for Cc1sc2c3ccsc3ccc2[n+]1C ?
TRPC4 PAM: inactive; TRPC4 inh: inactive; TRPC6 act: inactive; TRPC6 inh: -8.6; TRPC4 act: inactive; Kir21 block: inactive; HEK293 MPD ctr-2: -292%; HEK293 MPD ctr 2-2: 71%; TRPC4 ctr mod: -50%; TRPC4/MOR inh 2: 58%; TRPC6 inh conf: 68%; TRPC6 act conf: inactive

What do the screens show for `CCN(CC)c1ccc(/C=C(/C#N)C(=O)NCc2ccccc2)o1`?
TRPC4 PAM: inactive; TRPC4 inh: inactive; TRPC6 act: 19; TRPC6 inh: inactive; TRPC4 act: inactive; Kir21 block: inactive; HEK293 MPD ctr-2: 590%; HEK293 MPD ctr 2-2: inactive; TRPC4 ctr mod: 183%; TRPC4/MOR inh 2: inactive; TRPC6 inh conf: inactive; TRPC6 act conf: 132%

What do the screens show for `CCOc1cc(/C=C2\N=C(SC)SC2=O)cc([N+](=O)[O-])c1OC(C)=O`?
TRPC4 PAM: inactive; TRPC4 inh: inactive; TRPC6 act: inactive; TRPC6 inh: -5.1; TRPC4 act: inactive; Kir21 block: inactive; HEK293 MPD ctr-2: inactive; HEK293 MPD ctr 2-2: inactive; TRPC4 ctr mod: inactive; TRPC4/MOR inh 2: 39%; TRPC6 inh conf: inactive; TRPC6 act conf: inactive

Results for Cc1ccc(O)c(CNc2nc3ccccc3n2C(C)C)c1 ?
TRPC4 PAM: inactive; TRPC4 inh: inactive; TRPC6 act: inactive; TRPC6 inh: inactive; TRPC4 act: inactive; Kir21 block: inactive

How did CCCCNC(=O)c1cc2c(=O)n3cccc(C)c3nc2n(Cc2ccncc2)c1=N do in these assays?
TRPC4 PAM: inactive; TRPC4 inh: inactive; TRPC6 act: inactive; TRPC6 inh: -6.7; TRPC4 act: inactive; Kir21 block: inactive; TRPC4 spec 2: inactive; TRPC4 spec: -20%; HEK293 MPD ctr 2-1: inactive; HEK293 MPD ctr-1: -341%; TRPC6 inh conf: inactive; TRPC6 act conf: inactive
